Experimental data published in ChEMBL document CHEMBL1142198, “Diversity of ampicillin resistance genes and antimicrobial susceptibility patterns in Haemophilus influenzae strains isolated in Korea” (2007).
Converted amounts (≈) assume the structure as drawn.

Assays:
Type in all cases: functional
Haemophilus influenzae [1] = assay: Antimicrobial activity against Haemophilus influenzae strains causing clinical infections
Method in brief: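 Etest MICs for 196 clinical-infection isolates collected 2000–2005 at two Seoul tertiary-care hospitals. A 0.5 McFarland broth suspension was spread on Haemophilus test medium agar, strips applied once dry, then incubated 35°C, 5% CO2, 20 h. ATCC 49766 and ATCC 49247 served as controls in each batch.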

Haemophilus influenzae [2] = assay: Antimicrobial activity against Haemophilus influenzae BLPACR strains
Method in brief: (§1)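 Etest MIC determination on Haemophilus test medium agar inoculated evenly with a broth suspension equivalent to a 0.5 McFarland standard. Once dry, strips for 10 antibiotics applied; incubated 35°C, 5% CO2, 20 h. MIC read at complete growth inhibition. ATCC 49766 and ATCC 49247 included as controls in each batch. Korean clinical isolates 2000–2005 classified by nitrocefin disk and PCR.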

Haemophilus influenzae [3] = assay: Antimicrobial activity against Haemophilus influenzae BLPAR strains; method in brief: as §1
Haemophilus influenzae [4] = assay: Antimicrobial activity against Haemophilus influenzae BLNAS strains; method in brief: as §1
Haemophilus influenzae [5] = assay: Antimicrobial activity against Haemophilus influenzae BLNAR strains; method in brief: as §1
Haemophilus influenzae [6] = assay: Antimicrobial activity against Haemophilus influenzae strains that are normal flora; method in brief: as §1

Row | SMILES | MIC50 (Haemophilus influenzae [1]) | MIC90 (Haemophilus influenzae [1]) | MIC50 (Haemophilus influenzae [2]) | MIC90 (Haemophilus influenzae [2]) | MIC50 (Haemophilus influenzae [3]) | MIC90 (Haemophilus influenzae [3]) | MIC50 (Haemophilus influenzae [4]) | MIC90 (Haemophilus influenzae [4]) | MIC50 (Haemophilus influenzae [5]) | MIC90 (Haemophilus influenzae [5]) | MIC50 (Haemophilus influenzae [6]) | MIC90 (Haemophilus influenzae [6])
1 | CC1(C)S[C@@H]2[C@H](NC(=O)[C@H](N)c3ccccc3)C(=O)N2[C@H]1C(=O)O [AMPICILLIN] | 24 µg/mL (≈ 68.7 µM) | 256 µg/mL (≈ 733 µM) | 256 µg/mL (≈ 733 µM) | 256 µg/mL (≈ 733 µM) | 256 µg/mL (≈ 733 µM) | 256 µg/mL (≈ 733 µM) | 0.25 µg/mL (≈ 0.715 µM) | 0.38 µg/mL (≈ 1.09 µM) | 0.75 µg/mL (≈ 2.15 µM) | 256 µg/mL (≈ 733 µM) | 0.38 µg/mL (≈ 1.09 µM) | 256 µg/mL (≈ 733 µM)
2 | N[C@@H](C(=O)N[C@@H]1C(=O)N2C(C(=O)O)=C(Cl)CS[C@H]12)c1ccccc1 [CEFACLOR ANHYDROUS] | 8 µg/mL (≈ 21.8 µM) | 256 µg/mL (≈ 696 µM) | 16 µg/mL (≈ 43.5 µM) | 256 µg/mL (≈ 696 µM) | 12 µg/mL (≈ 32.6 µM) | 256 µg/mL (≈ 696 µM) | 2 µg/mL (≈ 5.44 µM) | 6 µg/mL (≈ 16.3 µM) | 6 µg/mL (≈ 16.3 µM) | 256 µg/mL (≈ 696 µM) | 2 µg/mL (≈ 5.44 µM) | 256 µg/mL (≈ 696 µM)
3 | C=CC1=C(C(=O)O)N2C(=O)[C@@H](NC(=O)/C(=N\OCC(=O)O)c3csc(N)n3)[C@H]2SC1 [CEFIXIME] | 0.047 µg/mL (≈ 0.104 µM) | 0.75 µg/mL (≈ 1.65 µM) | 0.064 µg/mL (≈ 0.141 µM) | 256 µg/mL (≈ 565 µM) | 0.047 µg/mL (≈ 0.104 µM) | 32 µg/mL (≈ 70.6 µM) | 0.023 µg/mL (≈ 0.0507 µM) | 0.064 µg/mL (≈ 0.141 µM) | 0.064 µg/mL (≈ 0.141 µM) | 32 µg/mL (≈ 70.6 µM) | 0.047 µg/mL (≈ 0.104 µM) | 32 µg/mL (≈ 70.6 µM)
4 | CO/N=C(\C(=O)N[C@@H]1C(=O)N2C(C(=O)O)=C(COC(N)=O)CS[C@H]12)c1ccco1 [CEFUROXIME] | 1 µg/mL (≈ 2.36 µM) | 8 µg/mL (≈ 18.9 µM) | 1 µg/mL (≈ 2.36 µM) | 256 µg/mL (≈ 603 µM) | 1 µg/mL (≈ 2.36 µM) | 256 µg/mL (≈ 603 µM) | 0.5 µg/mL (≈ 1.18 µM) | 1 µg/mL (≈ 2.36 µM) | 1 µg/mL (≈ 2.36 µM) | 8 µg/mL (≈ 18.9 µM) | 0.5 µg/mL (≈ 1.18 µM) | 256 µg/mL (≈ 603 µM)
5 | O=C(N[C@H](CO)[C@H](O)c1ccc([N+](=O)[O-])cc1)C(Cl)Cl [CHLORAMPHENICOL] | 0.5 µg/mL (≈ 1.55 µM) | 8 µg/mL (≈ 24.8 µM) | 0.5 µg/mL (≈ 1.55 µM) | 8 µg/mL (≈ 24.8 µM) | 0.75 µg/mL (≈ 2.32 µM) | 12 µg/mL (≈ 37.1 µM) | 0.5 µg/mL (≈ 1.55 µM) | 0.75 µg/mL (≈ 2.32 µM) | 0.5 µg/mL (≈ 1.55 µM) | 6 µg/mL (≈ 18.6 µM) | 0.75 µg/mL (≈ 2.32 µM) | 4 µg/mL (≈ 12.4 µM)
6 | CC[C@H]1OC(=O)[C@H](C)[C@@H](O[C@H]2C[C@@](C)(OC)[C@@H](O)[C@H](C)O2)[C@H](C)[C@@H](O[C@@H]2O[C@H](C)C[C@H](N(C)C)[C@H]2O)[C@](C)(OC)C[C@@H](C)C(=O)[C@H](C)[C@@H](O)[C@]1(C)O [CLARITHROMYCIN] | 16 µg/mL (≈ 21.4 µM) | 32 µg/mL (≈ 42.8 µM) | 16 µg/mL (≈ 21.4 µM) | 256 µg/mL (≈ 342 µM) | 16 µg/mL (≈ 21.4 µM) | 32 µg/mL (≈ 42.8 µM) | 16 µg/mL (≈ 21.4 µM) | 24 µg/mL (≈ 32.1 µM) | 12 µg/mL (≈ 16 µM) | 24 µg/mL (≈ 32.1 µM) | 16 µg/mL (≈ 21.4 µM) | 32 µg/mL (≈ 42.8 µM)
7 | C[C@H]1COc2c(N3CCN(C)CC3)c(F)cc3c(=O)c(C(=O)O)cn1c23.C[C@H]1COc2c(N3CCN(C)CC3)c(F)cc3c(=O)c(C(=O)O)cn1c23.O [LEVOFLOXACIN] | 0.016 µg/mL | 0.32 µg/mL | 0.016 µg/mL | 0.047 µg/mL | 0.016 µg/mL | 0.032 µg/mL | 0.016 µg/mL | 0.032 µg/mL | 0.023 µg/mL | 1 µg/mL | 0.023 µg/mL | 1 µg/mL
8 | C[C@@H](O)[C@H]1C(=O)N2C(C(=O)O)=C(S[C@@H]3CN[C@H](C(=O)N(C)C)C3)[C@H](C)[C@H]12 [MEROPENEM] | 0.094 µg/mL (≈ 0.245 µM) | 32 µg/mL (≈ 83.4 µM) | 0.19 µg/mL (≈ 0.495 µM) | 0.38 µg/mL (≈ 0.991 µM) | 0.094 µg/mL (≈ 0.245 µM) | 32 µg/mL (≈ 83.4 µM) | 0.064 µg/mL (≈ 0.167 µM) | 0.125 µg/mL (≈ 0.326 µM) | 0.125 µg/mL (≈ 0.326 µM) | 32 µg/mL (≈ 83.4 µM) | 0.094 µg/mL (≈ 0.245 µM) | 32 µg/mL (≈ 83.4 µM)
